# Measurements: ChEMBL document CHEMBL5058577, “EUbOPEN Chemogenomics Library 2 (Multiplex)” (2022)
# Test system: U2OS
# Assay: Multiplex assay against U2OS
# Type: toxicity, cell-based
# Details: human
# Summary of the method: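 Four dyes were applied at seeding to live cells: Hoechst33342, BioTracker Green Microtubule Cytoskeleton Dye, MitoTracker Red and Annexin V Alexa Fluor 680. Imaging after compound addition used a CQ1 microscope at 37°C and 5% CO2. CellPathfinder machine-learning gating then sorted cells into Hoechst high-intensity objects or normal cells, normal cells into healthy, pyknosed or fragmented nuclei, and pyknosed cells into mitotic or apoptotic, with tubulin, mitochondrial-mass and membrane-permeability phenotypes given as per cents of healthy-nucleus cells.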
# [1] = 12 h, 1 µM, compound concentration 1 uM, replicate 1
# [2] = 12 h, 1 µM, compound concentration 1 uM, replicate 2
# [3] = 12 h, 10 µM, compound concentration 10 uM, replicate 1
# [4] = 12 h, 10 µM, compound concentration 10 uM, replicate 2
# [5] = 24 h, 1 µM, compound concentration 1 uM, replicate 1
# [6] = 24 h, 1 µM, compound concentration 1 uM, replicate 2
# [7] = 24 h, 10 µM, compound concentration 10 uM, replicate 1
# [8] = 24 h, 10 µM, compound concentration 10 uM, replicate 2
# [9] = 48 h, 1 µM, compound concentration 1 uM, replicate 1
# [10] = 48 h, 1 µM, compound concentration 1 uM, replicate 2
# [11] = 48 h, 10 µM, compound concentration 10 uM, replicate 1
# [12] = 48 h, 10 µM, compound concentration 10 uM, replicate 2
smiles,measurement,setting,value
Cn1cc(C(=O)OCC2CCN(CCNS(C)(=O)=O)CC2)c2ccccc21,Population Apoptotic (%),[1],73%
same,Population Fragmented Nuclei (%),[1],27%
same,Population Healthy Nuclei (%),[1],63%
same,Population Hoechst High Intensity Objects (%),[1],3%
same,Population Membrane Permeable-Phenotype (%),[1],7%
same,Population Mitochondria Different-Phenotype (%),[1],4%
same,Population Mitotic Cells (%),[1],26%
same,Population Normal (%),[1],96%
same,Population Pyknosed Nuclei (%),[1],8%
same,Population Tubulin-Different-Phenotype (%),[1],5%
same,Total Cell Count,[1],226
same,Population Apoptotic (%),[2],77%
same,Population Fragmented Nuclei (%),[2],20%
same,Population Healthy Nuclei (%),[2],71%
same,Population Hoechst High Intensity Objects (%),[2],0%
same,Population Membrane Permeable-Phenotype (%),[2],13%
same,Population Mitochondria Different-Phenotype (%),[2],5%
same,Population Mitotic Cells (%),[2],22%
same,Population Normal (%),[2],100%
same,Population Tubulin-Different-Phenotype (%),[2],6%
same,Total Cell Count,[2],110
same,Population Apoptotic (%),[3],53%
same,Population Fragmented Nuclei (%),[3],36%
same,Population Healthy Nuclei (%),[3],58%
same,Population Hoechst High Intensity Objects (%),[3],0%
same,Population Membrane Permeable-Phenotype (%),[3],10%
same,Population Mitochondria Different-Phenotype (%),[3],5%
same,Population Mitotic Cells (%),[3],46%
same,Population Normal (%),[3],99%
same,Population Pyknosed Nuclei (%),[3],5%
same,Population Tubulin-Different-Phenotype (%),[3],5%
same,Total Cell Count,[3],252
same,Population Apoptotic (%),[4],57%
same,Population Fragmented Nuclei (%),[4],18%
same,Population Healthy Nuclei (%),[4],76%
same,Population Hoechst High Intensity Objects (%),[4],1%
same,Population Membrane Permeable-Phenotype (%),[4],17%
same,Population Mitochondria Different-Phenotype (%),[4],13%
same,Population Mitotic Cells (%),[4],42%
same,Population Normal (%),[4],98%
same,Population Tubulin-Different-Phenotype (%),[4],9%
same,Total Cell Count,[4],137
same,Population Apoptotic (%),[5],95%
same,Population Fragmented Nuclei (%),[5],26%
same,Population Healthy Nuclei (%),[5],65%
same,Population Hoechst High Intensity Objects (%),[5],2%
same,Population Membrane Permeable-Phenotype (%),[5],4%
same,Population Mitochondria Different-Phenotype (%),[5],2%
same,Population Mitotic Cells (%),[5],4%
same,Population Normal (%),[5],97%
same,Population Pyknosed Nuclei (%),[5],8%
same,Population Tubulin-Different-Phenotype (%),[5],3%
same,Total Cell Count,[5],263
same,Population Apoptotic (%),[6],100%
same,Population Fragmented Nuclei (%),[6],17%
same,Population Healthy Nuclei (%),[6],78%
same,Population Hoechst High Intensity Objects (%),[6],0%
same,Population Membrane Permeable-Phenotype (%),[6],10%
same,Population Mitochondria Different-Phenotype (%),[6],5%
same,Population Mitotic Cells (%),[6],0%
same,Population Normal (%),[6],100%
same,Population Pyknosed Nuclei (%),[6],4%
same,Population Tubulin-Different-Phenotype (%),[6],6%
same,Total Cell Count,[6],144
same,Population Apoptotic (%),[7],92%
same,Population Fragmented Nuclei (%),[7],33%
same,Population Healthy Nuclei (%),[7],61%
same,Population Hoechst High Intensity Objects (%),[7],2%
same,Population Membrane Permeable-Phenotype (%),[7],11%
same,Population Mitochondria Different-Phenotype (%),[7],5%
same,Population Mitotic Cells (%),[7],7%
same,Population Normal (%),[7],97%
same,Population Pyknosed Nuclei (%),[7],4%
same,Population Tubulin-Different-Phenotype (%),[7],4%
same,Total Cell Count,[7],281
same,Population Apoptotic (%),[8],64%
same,Population Fragmented Nuclei (%),[8],16%
same,Population Healthy Nuclei (%),[8],73%
same,Population Hoechst High Intensity Objects (%),[8],1%
same,Population Membrane Permeable-Phenotype (%),[8],12%
same,Population Mitochondria Different-Phenotype (%),[8],8%
same,Population Mitotic Cells (%),[8],35%
same,Population Normal (%),[8],98%
same,Population Pyknosed Nuclei (%),[8],9%
same,Population Tubulin-Different-Phenotype (%),[8],8%
same,Total Cell Count,[8],150
same,Population Apoptotic (%),[9],91%
same,Population Fragmented Nuclei (%),[9],20%
same,Population Healthy Nuclei (%),[9],69%
same,Population Hoechst High Intensity Objects (%),[9],1%
same,Population Membrane Permeable-Phenotype (%),[9],8%
same,Population Mitochondria Different-Phenotype (%),[9],3%
same,Population Mitotic Cells (%),[9],8%
same,Population Normal (%),[9],98%
same,Population Pyknosed Nuclei (%),[9],9%
same,Population Tubulin-Different-Phenotype (%),[9],5%
same,Total Cell Count,[9],372
same,Population Apoptotic (%),[10],57%
same,Population Fragmented Nuclei (%),[10],13%
same,Population Healthy Nuclei (%),[10],75%
same,Population Hoechst High Intensity Objects (%),[10],2%
same,Population Membrane Permeable-Phenotype (%),[10],6%
same,Population Mitochondria Different-Phenotype (%),[10],5%
same,Population Mitotic Cells (%),[10],42%
same,Population Normal (%),[10],97%
same,Population Pyknosed Nuclei (%),[10],10%
same,Population Tubulin-Different-Phenotype (%),[10],4%
same,Total Cell Count,[10],182
same,Population Apoptotic (%),[11],88%
same,Population Fragmented Nuclei (%),[11],30%
same,Population Healthy Nuclei (%),[11],58%
same,Population Hoechst High Intensity Objects (%),[11],1%
same,Population Membrane Permeable-Phenotype (%),[11],9%
same,Population Mitochondria Different-Phenotype (%),[11],4%
same,Population Mitotic Cells (%),[11],11%
same,Population Normal (%),[11],98%
same,Population Pyknosed Nuclei (%),[11],10%
same,Population Tubulin-Different-Phenotype (%),[11],7%
same,Total Cell Count,[11],341
same,Population Apoptotic (%),[12],75%
same,Population Fragmented Nuclei (%),[12],9%
same,Population Healthy Nuclei (%),[12],79%
same,Population Hoechst High Intensity Objects (%),[12],3%
same,Population Membrane Permeable-Phenotype (%),[12],13%
same,Population Mitochondria Different-Phenotype (%),[12],6%
same,Population Mitotic Cells (%),[12],25%
same,Population Normal (%),[12],97%
same,Population Tubulin-Different-Phenotype (%),[12],5%
same,Total Cell Count,[12],200
